Measurements reported in ChEMBL document CHEMBL1153430 (J Med Chem, 2009).

Legend:
[1] = Negative chronotropic activity in guinea pig spontaneously beating right atrium assessed as decrease in atrial rate at 10 uM relative to control; assay type: functional, Cavia porcellus, Cardiac atrium; set-up: scale not given: the % may be the effect or the level left
Procedure, shortened: (§1)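 Guinea pig isolated atria, compound given at increasing doses. Left atrium driven at 1 Hz: percent decrease in developed tension (inotropy, EC50). Spontaneously beating right atrium: percent decrease in rate (chronotropy, EC30). Probit analysis (Litchfield-Wilcoxon), n = 6-7. Potencies not calculated when maximal effect <50%.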

[2] = Negative inotropic activity in guinea pig left atrium assessed as decrease in atrial tension; assay type: functional, tissue-based; conditions: Cavia porcellus, Cardiac atrium
[3] = system: Heart; assay: Effect on cardiac activity in guinea pig spontaneously beating heart assessed as change in atrioventricular conduction time at 1 uM relative to control; assay type: functional, Cavia porcellus
Procedure, shortened: (§2)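 Isolated perfused, spontaneously beating guinea pig heart. Readouts: +(dP/dt)max (maximal rate of rise of left ventricular pressure), heart rate from ECG, coronary perfusion pressure, PR interval. Given as percent change from basal at the highest concentration tested (1 µM), mean ± SEM. pEC50 taken from log concentration-response curves, n = 4-6.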

[4] = system: Heart; assay: Effect on cardiac activity in guinea pig spontaneously beating heart assessed as change in coronary perfusion pressure at 1 uM relative to control; assay type: functional, Cavia porcellus; procedure, shortened: as §2
[5] = system: Heart; assay: Effect on cardiac activity in guinea pig spontaneously beating heart assessed as change in heart rate at 1 uM relative to control; assay type: functional, Cavia porcellus; procedure, shortened: as §2
[6] = system: Aorta; assay: Vasorelaxant activity in potassium-depolarized guinea pig thoracic aorta assessed as inhibition of calcium-induced contraction at 50 uM; assay type: functional, Cavia porcellus; set-up: scale not given: the % may be the effect or the level left
[7] = Negative inotropic activity in guinea pig left atrium assessed as decrease in atrial tension at 50 uM relative to control; assay type: functional, Cavia porcellus, Cardiac atrium; set-up: scale not given: the % may be the effect or the level left
[8] = system: Heart; assay: Effect on cardiac activity in guinea pig spontaneously beating heart assessed as change in left ventricular pressure at 1 uM relative to control; assay type: functional, Cavia porcellus; procedure, shortened: as §2
[9] = Negative chronotropic activity in guinea pig spontaneously beating right atrium assessed as decrease in atrial rate at 50 uM relative to control; assay type: functional, Cavia porcellus, Cardiac atrium; set-up: scale not given: the % may be the effect or the level left; procedure, shortened: as §1
[10] = Negative chronotropic activity in guinea pig spontaneously beating right atrium assessed as decrease in atrial rate at 100 uM relative to control; assay type: functional, Cavia porcellus, Cardiac atrium; set-up: scale not given: the % may be the effect or the level left; procedure, shortened: as §1
[11] = molecular target: T1, Voltage-gated L-type calcium channel (Rattus norvegicus, UniProt P22002+Q02485+P27732); assay: Displacement of [3H]diltiazem from L-type calcium channel in Sprague-Dawley rat cardiac myocytes by liquid scintillation counting; assay type: cell-based
[12] = Negative inotropic activity in guinea pig left atrium assessed as decrease in atrial tension at 100 uM relative to control; assay type: functional, Cavia porcellus, Cardiac atrium; set-up: scale not given: the % may be the effect or the level left; procedure, shortened: as §1
[13] = system: Aorta; assay: Vasorelaxant activity in potassium-depolarized guinea pig thoracic aorta assessed as inhibition of calcium-induced contraction at 100 uM; assay type: functional, Cavia porcellus; set-up: scale not given: the % may be the effect or the level left
[14] = Negative inotropic activity in guinea pig left atrium assessed as decrease in atrial tension at 5 uM relative to control; assay type: functional, Cavia porcellus, Cardiac atrium; set-up: scale not given: the % may be the effect or the level left; procedure, shortened: as §1
[15] = molecular target: T1, Voltage-gated L-type calcium channel; assay: Inhibition of L-type calcium channel in Wistar rat tail artery smooth muscle cells assessed as blockade of barium[…] current at 10 uM by whole cell patch-clamp assay
Procedure, shortened: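 Single smooth muscle cells isolated from rat tail main artery. Peak barium current through L-type channels [I_Ba(L)] recorded under cumulative concentrations, reported as percent inhibition. IC50 from log concentration-response curves, mean ± SEM, n = 4.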

[16] = molecular target: T1, Voltage-gated L-type calcium channel; assay: Inhibition of L-type calcium channel in Wistar rat tail artery smooth muscle cells assessed as blockade of barium[…] current by whole cell patch-clamp assay
Procedure, shortened: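 Single smooth muscle cells isolated from rat tail main artery. Peak barium current through L-type channels [I_Ba(L)] recorded under cumulative concentrations, reported as percent inhibition.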

[17] = system: Aorta; assay: Vasorelaxant activity in potassium-depolarized guinea pig thoracic aorta assessed as inhibition of calcium-induced contraction; assay type: functional, Cavia porcellus; set-up: scale not given: the % may be the effect or the level left
[18] = Ratio of IC50 for L-type calcium channel in Wistar rat tail artery smooth muscle cells to EC50 for negative inotropic activity in guinea pig left atrium; set-up: species or system Cardiac atrium
[19] = Negative inotropic activity in guinea pig left atrium assessed as decrease in atrial tension at 10 uM relative to control; assay type: functional, Cavia porcellus, Cardiac atrium; set-up: scale not given: the % may be the effect or the level left; procedure, shortened: as §1
[20] = Negative inotropic activity in guinea pig left atrium assessed as decrease in atrial tension at 1 uM relative to control; assay type: functional, Cavia porcellus, Cardiac atrium; set-up: scale not given: the % may be the effect or the level left
[21] = Negative chronotropic activity in guinea pig spontaneously beating right atrium assessed as decrease in atrial rate at 1 uM relative to control; assay type: functional, Cavia porcellus, Cardiac atrium; set-up: scale not given: the % may be the effect or the level left

SMILES	EC50 [2] [µM]	Activity [6] [%]	Activity [10] [%]	Activity [12] [%]	Activity [13] [%]	further results
CCOC1(c2ccc(Br)cc2)SC=C(C)n2c1noc2=O (configuration not stated)	0.04	19				Activity [1]: 5%; Activity [3]: 32%; Activity [4]: -9%; Activity [5]: -14%; Activity [7]: 77%; Activity [8]: -3%
CS/C=C(/C)n1c(C(=O)c2ccc(Cl)cc2)noc1=O	1.45	8				Activity [7]: 71%; Activity [9]: 10%
C/C(=C/[S+](C)[O-])n1c(C(=O)c2ccc(Br)cc2)noc1=O (configuration not stated)	0.48		33	89	2	Ki [11]: 23.68 µM
CCCCCCCCCS/C=C(/C)n1c(C(=O)c2ccc(Br)cc2)noc1=O	1.03		3	84	12	
C/C(=C/SS/C=C(/C)n1c(C(=O)c2ccc(Cl)cc2)noc1=O)n1c(C(=O)c2ccc(Cl)cc2)noc1=O	4.39		4	72	6	
C/C(=C/Sc1sc([N+](=O)[O-])cc1[N+](=O)[O-])n1c(C(=O)c2ccc(Br)cc2)noc1=O	0.73	32				Activity [1]: 27%; Activity [14]: 85%
COc1ccc(C2(O)SC=C(C)n3c2noc3=O)cc1 (configuration not stated)	0.32	12				Activity [7]: 97%; Activity [9]: 18%
CC1=CSC(O)(c2ccc(Br)cc2)c2noc(=O)n21 (configuration not stated)	0.32	12				Activity [15]: Not Active; Ki [11]: 0.29 µM; Activity ([11]; rat): Dose-dependent effect; IC50 [16]: 33.36 µM; Activity ([16]; rat): Dose-dependent effect; Activity [17]: <30%; Activity [7]: 97%; Ratio IC50 [18]: 100; Activity [9]: 18%
CCCS/C=C(/C)n1c(C(=O)c2ccc(Cl)cc2)noc1=O	2.19			84	15	Activity [9]: 17%
CCCCCCCCCS/C=C(/C)n1c(C(=O)c2ccc(Cl)cc2)noc1=O	0.67		2		5	Activity [19]: 84%
C/C(=C/SCC(C)C)n1c(C(=O)c2ccc(Br)cc2)noc1=O	0.91		16	88	24	
C/C(=C/[S][Ag])n1c(C(=O)c2ccc(Br)cc2)coc1=O					26	Activity [3]: 30%; Activity [4]: -3%; Activity [5]: -4%; Activity [20]: 32%; Activity [17]: <30%; Activity [21]: 18%; Activity [8]: 0%
C/C(=C/SS/C=C(/C)n1c(C(=O)c2ccc(Br)cc2)noc1=O)n1c(C(=O)c2ccc(Br)cc2)noc1=O	1.7		9	73	5	Ki [11]: 0.2 µM
C/C(=C/[S][Ag])n1c(C(=O)c2ccc(Cl)cc2)noc1=O		4	7			Activity [20]: 49%; Activity [17]: <30%
CCS/C=C(/C)n1c(C(=O)c2ccc(Br)cc2)noc1=O	1.33		18	89	43	
